According to ChEMBL document CHEMBL3046780, “Syntheses and herbicidal activity of new triazolopyrimidine-2-sulfonamides as acetohydroxyacid synthase inhibitor” (Bioorg Med Chem, 2010):
pKi: −log10 of the molar value.

Tests used:
Polygonum humifusum [1] = test: Post-emergence herbicidal activity against Polygonum humifusum assessed as growth inhibition at 75 g ai/ha measured 15 days post compound treatment under green house conditions; assay type: functional; conditions: 360 h, read-out: GI
How it was run: (§1)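 Compounds formulated as 100 g/L emulsifiable concentrate (DMF solvent, Tween-80 emulsifier), diluted with water, sprayed post-emergence on pot-grown weeds in clay soil (pH 6.5, 1.6% organic matter). Seeds sown 1-3 cm deep, grown at 15-30 °C. Dicots were treated at the 2-leaf stage and monocots at the 1-leaf stage. Untreated and DMF-treated controls were included. Injury was rated visually 15 days after treatment.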

Polygonum humifusum [2] = test: Post-emergence herbicidal activity against Polygonum humifusum assessed as growth inhibition at 37.5 g ai/ha measured 15 days post compound treatment under green house conditions; assay type: functional; conditions: 360 h, read-out: GI; how it was run: as §1
Galium aparine [3] = test: Post-emergence herbicidal activity against Galium aparine assessed as growth inhibition at 75 g ai/ha measured 15 days post compound treatment under green house conditions; assay type: functional; conditions: 360 h, read-out: GI; how it was run: as §1
Galium aparine [4] = test: Post-emergence herbicidal activity against Galium aparine assessed as growth inhibition at 150 g ai/ha measured 15 days post compound treatment under green house conditions; assay type: functional; conditions: 360 h, read-out: GI; how it was run: as §1
Galium aparine [5] = test: Post-emergence herbicidal activity against Galium aparine assessed as growth inhibition at 37.5 g ai/ha measured 15 days post compound treatment under green house conditions; assay type: functional; conditions: 360 h, read-out: GI; how it was run: as §1
Eclipta prostrata [6] = test: Post-emergence herbicidal activity against Eclipta prostrata assessed as growth inhibition at 150 g ai/ha measured 15 days post compound treatment under green house conditions; assay type: functional; conditions: 360 h, read-out: GI; how it was run: as §1
Amaranthus retroflexus [7] = test: Post-emergence herbicidal activity against Amaranthus retroflexus assessed as growth inhibition at 150 g ai/ha measured 15 days post compound treatment under green house conditions; assay type: functional; conditions: 360 h, read-out: GI; how it was run: as §1
Brassica juncea = test: Post-emergence herbicidal activity against Brassica juncea assessed as growth inhibition at 150 g ai/ha measured 15 days post compound treatment under green house conditions; assay type: functional; conditions: 360 h, read-out: GI; how it was run: as §1
Poa annua = test: Post-emergence herbicidal activity against Poa annua assessed as growth inhibition at 150 g ai/ha measured 15 days post compound treatment under green house conditions; assay type: functional; conditions: 360 h, read-out: GI; how it was run: as §1
Digitaria sanguinalis = test: Post-emergence herbicidal activity against Digitaria sanguinalis (hairy crabgrass) assessed as growth inhibition at 150 g ai/ha measured 15 days post compound treatment under green house conditions; assay type: functional; conditions: 360 h, read-out: GI; how it was run: as §1
Echinochloa crus-galli = test: Post-emergence herbicidal activity against Echinochloa crus-galli (barnyard grass) assessed as growth inhibition at 150 g ai/ha measured 15 days post compound treatment under green house conditions; assay type: functional; conditions: 360 h, read-out: GI; how it was run: as §1
Chenopodium album [8] = test: Post-emergence herbicidal activity against Chenopodium album assessed as growth inhibition at 37.5 g ai/ha measured 15 days post compound treatment under green house conditions; assay type: functional; conditions: 360 h, read-out: GI; how it was run: as §1
Cyperus iria [9] = test: Post-emergence herbicidal activity against Cyperus iria assessed as growth inhibition at 150 g ai/ha measured 15 days post compound treatment under green house conditions; assay type: functional; conditions: 360 h, read-out: GI; how it was run: as §1
Cyperus iria [10] = test: Post-emergence herbicidal activity against Cyperus iria assessed as growth inhibition at 75 g ai/ha measured 15 days post compound treatment under green house conditions; assay type: functional; conditions: 360 h, read-out: GI; how it was run: as §1
Cyperus iria [11] = test: Post-emergence herbicidal activity against Cyperus iria assessed as growth inhibition at 37.5 g ai/ha measured 15 days post compound treatment under green house conditions; assay type: functional; conditions: 360 h, read-out: GI; how it was run: as §1
Cerastium arvense [12] = test: Post-emergence herbicidal activity against Cerastium arvense assessed as growth inhibition at 150 g ai/ha measured 15 days post compound treatment under green house conditions; assay type: functional; conditions: 360 h, read-out: GI; how it was run: as §1
Cerastium arvense [13] = test: Post-emergence herbicidal activity against Cerastium arvense assessed as growth inhibition at 75 g ai/ha measured 15 days post compound treatment under green house conditions; assay type: functional; conditions: 360 h, read-out: GI; how it was run: as §1
Cerastium arvense [14] = test: Post-emergence herbicidal activity against Cerastium arvense assessed as growth inhibition at 37.5 g ai/ha measured 15 days post compound treatment under green house conditions; assay type: functional; conditions: 360 h, read-out: GI; how it was run: as §1
Polygonum humifusum [15] = test: Post-emergence herbicidal activity against Polygonum humifusum assessed as growth inhibition at 150 g ai/ha measured 15 days post compound treatment under green house conditions; assay type: functional; conditions: 360 h, read-out: GI; how it was run: as §1
Eclipta prostrata [16] = test: Post-emergence herbicidal activity against Eclipta prostrata assessed as growth inhibition at 75 g ai/ha measured 15 days post compound treatment under green house conditions; assay type: functional; conditions: 360 h, read-out: GI; how it was run: as §1
Eclipta prostrata [17] = test: Post-emergence herbicidal activity against Eclipta prostrata assessed as growth inhibition at 37.5 g ai/ha measured 15 days post compound treatment under green house conditions; assay type: functional; conditions: 360 h, read-out: GI; how it was run: as §1
Rumex acetosa [18] = test: Post-emergence herbicidal activity against Rumex acetosa assessed as growth inhibition at 150 g ai/ha measured 15 days post compound treatment under green house conditions; assay type: functional; conditions: 360 h, read-out: GI; how it was run: as §1
Rumex acetosa [19] = test: Post-emergence herbicidal activity against Rumex acetosa assessed as growth inhibition at 75 g ai/ha measured 15 days post compound treatment under green house conditions; assay type: functional; conditions: 360 h, read-out: GI; how it was run: as §1
Rumex acetosa [20] = test: Post-emergence herbicidal activity against Rumex acetosa assessed as growth inhibition at 37.5 g ai/ha measured 15 days post compound treatment under green house conditions; assay type: functional; conditions: 360 h, read-out: GI; how it was run: as §1
Amaranthus retroflexus [21] = test: Post-emergence herbicidal activity against Amaranthus retroflexus assessed as growth inhibition at 75 g ai/ha measured 15 days post compound treatment under green house conditions; assay type: functional; conditions: 360 h, read-out: GI; how it was run: as §1
Amaranthus retroflexus [22] = test: Post-emergence herbicidal activity against Amaranthus retroflexus assessed as growth inhibition at 37.5 g ai/ha measured 15 days post compound treatment under green house conditions; assay type: functional; conditions: 360 h, read-out: GI; how it was run: as §1
Chenopodium album [23] = test: Post-emergence herbicidal activity against Chenopodium album assessed as growth inhibition at 150 g ai/ha measured 15 days post compound treatment under green house conditions; assay type: functional; conditions: 360 h, read-out: GI; how it was run: as §1
Chenopodium album [24] = test: Post-emergence herbicidal activity against Chenopodium album assessed as growth inhibition at 75 g ai/ha measured 15 days post compound treatment under green house conditions; assay type: functional; conditions: 360 h, read-out: GI; how it was run: as §1
[25] = biological target: T1, Acetolactate synthase, chloroplastic (Arabidopsis thaliana, UniProt P17597)
T1 sequence (P17597 whole entry): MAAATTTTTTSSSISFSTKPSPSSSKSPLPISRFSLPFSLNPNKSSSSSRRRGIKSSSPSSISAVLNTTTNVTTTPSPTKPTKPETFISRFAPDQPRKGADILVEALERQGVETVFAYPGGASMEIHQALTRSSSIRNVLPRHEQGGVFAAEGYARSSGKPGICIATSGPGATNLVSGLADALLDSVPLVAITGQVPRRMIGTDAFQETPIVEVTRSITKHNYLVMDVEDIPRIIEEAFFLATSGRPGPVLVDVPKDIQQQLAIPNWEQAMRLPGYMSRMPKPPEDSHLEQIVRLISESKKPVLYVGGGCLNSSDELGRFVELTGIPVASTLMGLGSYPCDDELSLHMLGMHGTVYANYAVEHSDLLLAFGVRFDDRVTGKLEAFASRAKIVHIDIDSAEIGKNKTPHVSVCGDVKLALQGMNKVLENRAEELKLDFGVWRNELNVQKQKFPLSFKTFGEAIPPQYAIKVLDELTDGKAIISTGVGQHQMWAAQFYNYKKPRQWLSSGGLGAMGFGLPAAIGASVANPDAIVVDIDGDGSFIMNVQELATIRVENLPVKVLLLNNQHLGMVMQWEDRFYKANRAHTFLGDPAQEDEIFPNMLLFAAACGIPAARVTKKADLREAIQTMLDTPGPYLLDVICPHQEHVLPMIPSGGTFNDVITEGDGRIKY

COC(=O)c1cccc(Cl)c1NS(=O)(=O)c1nc2nc(OC)ccn2n1 was tested, and the inhibition of growth at 75 g/ha (Polygonum humifusum [1]) was 50%, the inhibition of growth at 37.5 g/ha (Polygonum humifusum [2]) was 50% and the inhibition of growth at 75 g/ha (Galium aparine [3]) was at least 90%. For the same molecule, the inhibition of growth at 150 g/ha (Galium aparine [4]) was at least 90%, the inhibition of growth at 37.5 g/ha (Galium aparine [5]) was at least 80% and the inhibition of growth at 150 g/ha (Eclipta prostrata [6]) was at least 90%. It also gave an inhibition of growth at 150 g/ha (Amaranthus retroflexus [7]) of at least 80%, an inhibition of growth at 150 g/ha (Brassica juncea) of at least 90% and an inhibition of growth at 150 g/ha (Poa annua) of under 50%. It also gave an inhibition of growth at 150 g/ha (Digitaria sanguinalis) of under 50%, an inhibition of growth at 150 g/ha (Echinochloa crus-galli) of 50% and an inhibition of growth at 37.5 g/ha (Chenopodium album [8]) of at least 80%. For the same molecule, the inhibition of growth at 150 g/ha (Cyperus iria [9]) was 50%, the inhibition of growth at 75 g/ha (Cyperus iria [10]) was 50% and the inhibition of growth at 37.5 g/ha (Cyperus iria [11]) was 50%. The inhibition of growth at 150 g/ha (Cerastium arvense [12]) was at least 90%, the inhibition of growth at 75 g/ha (Cerastium arvense [13]) was at least 80% and the inhibition of growth at 37.5 g/ha (Cerastium arvense [14]) was at least 80%. The inhibition of growth at 150 g/ha (Polygonum humifusum [15]) was 50%, the inhibition of growth at 75 g/ha (Eclipta prostrata [16]) was at least 80% and the inhibition of growth at 37.5 g/ha (Eclipta prostrata [17]) was 50%. For the same molecule, the inhibition of growth at 150 g/ha (Rumex acetosa [18]) was at least 80%, the inhibition of growth at 75 g/ha (Rumex acetosa [19]) was at least 80% and the inhibition of growth at 37.5 g/ha (Rumex acetosa [20]) was at least 80%. It also gave an inhibition of growth at 75 g/ha (Amaranthus retroflexus [21]) of at least 80%, an inhibition of growth at 37.5 g/ha (Amaranthus retroflexus [22]) of at least 80% and an inhibition of growth at 150 g/ha (Chenopodium album [23]) of at least 90%. For the same molecule, the inhibition of growth at 75 g/ha (Chenopodium album [24]) was at least 90% and the pKi [25] was 5.79.
